# Data as given in ChEMBL document CHEMBL3414559, “Novel C-4 heteroaryl 13-cis-retinamide Mnk/AR degrading agents inhibit cell proliferation and migration and induce apoptosis in human breast and prostate cancer cells and suppress growth of MDA-MB-231 human breast and CWR22Rv1 human prostate tumor xenografts in mice” (J Med Chem, 2015).
# How the values were obtained:
# Assay type in all cases: functional
# MCF7 = test: Growth inhibition of human MCF7 cells at 10 uM by MTT assay; details: read-out: GI
# [1] = Growth inhibition of human SKBR3 cells at 10 uM by MTT assay; details: SK-BR-3, read-out: GI
# MDA-MB-468 = test: Growth inhibition of human MDA-MB-468 cells at 10 uM by MTT assay; details: read-out: GI
# MDA-MB-231 [2] = test: Growth inhibition of human MDA-MB-231 cells at 10 uM by MTT assay; details: read-out: GI
# MDA-MB-231 [3] = test: Antitumor activity against human MDA-MB-231 cells xenografted in SCID mouse assessed as inhibition of tumor growth at 20 mg/kg, ip dosed once daily for 5 days per week for 28 days; details: MDA-MB-231, ip, in the assay text read “athymic nude mouse” for “SCID mouse”, route intraperitoneal, read-out: TGI
# Outline: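 Athymic nude female mice with subcutaneous MDA-MB-231 tumors (10 × 10⁶ cells; ~100 mm³ at randomization, n = 6/group) dosed ip once daily, 5 days/week for 28 days, in 40% β-cyclodextrin/ddH₂O; vehicle controls. %T/C computed as median tumor volume treated vs control at day 28 × 100. Body weight monitored.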
SMILES,inhibition of growth at 10 µM (MCF7),inhibition of growth at 10 µM [1],inhibition of growth at 10 µM (MDA-MB-468),inhibition of growth at 10 µM (MDA-MB-231 [2]),inhibition in vivo at 20 mg/kg (MDA-MB-231 [3])
COc1cccc(C2=CCC(C)(C)C(/C=C/C(C)=C/C=C/C(C)=C\C(=O)NCc3ccc(O)cc3)=C2C)c1,≥ 40%,≥ 40%,≥ 40%,≥ 40%,
CC1=C(/C=C/C(C)=C/C=C/C(C)=C\C(=O)NCc2ccc(O)cc2)C(C)(C)CC=C1c1cccnc1,≥ 40%,≥ 40%,≥ 40%,≥ 40%,
COc1cccc(C2=CCC(C)(C)C(/C=C/C(C)=C/C=C/C(C)=C\C(=O)NCCc3ccc(O)cc3)=C2C)c1,≥ 40%,≥ 40%,≥ 40%,≥ 40%,
CC1=C(/C=C/C(C)=C/C=C/C(C)=C/C(=O)Nc2ccc(F)cc2)C(C)(C)CCC1n1ccnc1 (stereo not drawn),,,,,97%
